Here are results for two molecules from publication PMC3936293 (Theranostics, 2014).

Read-outs that look alike come from different tables or passages of the source.

For data set [1] the following is noted: literature data, ref [11]; cited from earlier work.
Data set [2] in a line: PET/CT imaging of tumor and organ uptake. Type of data set: in vivo. The following applies: male, human, total radioactivity.
Data set [3] is described as follows: Blood radioactivity clearance. The following applies: bi-exponential fit of blood radioactivity concentration, 4 patients. Type of data set: in vivo, human. A digest of the protocol: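 Four patients with newly diagnosed prostate cancer, fasted at least 4 h, received the 64Cu-labelled GRPr antagonist (130-233 MBq; 10-17 µg) diluted in 0.9% NaCl with 0.1% bovine serum albumin. Venous blood was drawn at 1, 2, 3, 4, 5, 10, 15 and 30 min and at 1, 2 and 4 h p.i. Radioactivity per mL was gamma-counted, reported as mean ± SD, and fitted bi-exponentially.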

The nature of the next data set: Radiation dosimetry. Type of data set: in vivo, human. A digest of the protocol: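 PET scans were taken at 20 min, 4 h and 20 h p.i., with attenuation correction by 68Ge transmission or CT. Body-weight-normalised SUVs came from circular ROIs centred in each organ. Urine was collected to 18 h in patients 2 and 3, and total excretion was calculated from 1 mL aliquots. Absorbed doses were computed in OLINDA/EXM 1.0 from the time-activity curves and urinary excretion (dynamic bladder model, 3-h voiding interval). Values are mean ± SD.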

A short description of data set [4]: Safety monitoring after injection. The data set is classed as in vivo, human. The following applies: 4 patients; laboratory tests before and 1-2 weeks after injection. In outline: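 Patients were monitored from tracer administration until the end of the last PET/CT session (20 h p.i.) by interview, electrocardiography, heart rate and blood pressure. Serum electrolytes, liver and pancreatic enzymes, creatinine and blood counts were measured before and 1-2 weeks after injection (130-233 MBq; 10-17 µg).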

Data set [5] can be described thus: Metabolite analysis of plasma and urine by RP-HPLC. The data set is classed as in vivo, human. In outline:
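Plasma was prepared by centrifuging blood drawn at 5 min, 30 min, 1 h and 4 h p.i., deproteinised with two volumes of ethanol, centrifuged again, and the supernatant analysed. In patient 2, a 2 h urine sample was loaded onto a C18 cartridge and eluted with ethanol. Analysis used reversed-phase HPLC (C18; 0.1% TFA in water/acetonitrile gradient) with photodiode-array and flow-through gamma detection.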

The mark [6] stands for this setting: OLINDA/EXM 1.0, dynamic bladder model, 3-hour voiding interval, mean ± SD.

On to `C[N+](C)(CF)CCO` [^18F-fluorocholine], for which, in data set [1], the Effective dose was 0.031 ± 0,007 mSv/MBq, the Radiation dose kidney is given as 0.159 ± 0,072 mSv/MBq, the Radiation dose liver is reported as 0.059 ± 0,012 mSv/MBq and the Radiation dose spleen was 0.054 ± 0,021 mSv/MBq. For the same molecule, in data set [1], the “Radiation dose urinary bladder wall” value is listed as 0.063 ± 0,060 mSv/MBq.

With `CC(C)C[C@H](NC(=O)C[C@H](O)[C@H](CC(C)C)NC(=O)[C@H](Cc1c[nH]cn1)NC(=O)CNC(=O)[C@@H](NC(=O)[C@H](C)NC(=O)[C@H](Cc1c[nH]c2ccccc12)NC(=O)[C@H](CCC(N)=O)NC(=O)[C@@H](Cc1ccccc1)NC(=O)COCCOCCOCCOCCNC(=O)CN1CCCN2CCN(CCCN(CC(=O)O)CC2)CC1)C(C)C)C(N)=O` [^64Cu-CB-TE2A-AR06, (^64Cu-4,11-bis(carboxymethyl)-1,4,8,11-tetraazabicyclo(6.6.2)hexadecane)-PEG4-D-Phe-Gln-Trp-Ala-Val-Gly-His-Sta-LeuNH2, metal not drawn], the SUV at 4 h in data set [2] (bladder) was 14 ± 6.63 SUV; in data set [2] (intestine), 0.78 ± 0.68 SUV; in data set [2] (kidney parenchyma), 1.64 ± 0.37 SUV; in data set [2] (liver), 1.8 ± 1.02 SUV; in data set [2] (pancreas), 6.73 ± 3.34 SUV; in data set [2] (prostate), 0.95 ± 0.42 SUV. Moreover, in data set [2] (urinary tract collection system), the SUV at 4 h stood at 5.86 ± 5.34 SUV. Also, the SUV at 20 h in data set [2] (kidney parenchyma) is 0.71 ± 0.34 SUV; in data set [2] (pancreas) it was 0.28 ± 0.22 SUV. Also, the “initial half-life in blood” value in data set [3] came out at 5 min. Moreover, the “terminal half-life in blood” value in data set [3] amounted to 2.75 h. For the same molecule, the Effective radiation dose in the data set “Radiation dosimetry” (setting [6]) amounted to 0.019 ± 0.008 mSv/MBq. Further, the “Radiation dose urinary bladder wall” value in “Radiation dosimetry” (setting [6]) came to 0.176 ± 0.001 mSv/MBq. For the same molecule, the Radiation dose kidney in “Radiation dosimetry” (OLINDA/EXM 1.0, mean ± SD) stood at 0.033 ± 0.008 mSv/MBq. The same molecule registered a Radiation dose liver in the data set “Radiation dosimetry” (OLINDA/EXM 1.0, mean ± SD) of 0.039 ± 0.020 mSv/MBq. Also, the Radiation dose pancreas in “Radiation dosimetry” (OLINDA/EXM 1.0, mean ± SD) is 0.094 ± 0.027 mSv/MBq. In the data set “Radiation dosimetry” (OLINDA/EXM 1.0, mean ± SD), this molecule came in with a Radiation dose spleen of 0.031 ± 0.024 mSv/MBq. Also, the “changes in vital signs, laboratory studies or electrocardiograms” value in data set [4] is on record as “No significant changes”. Further, the metabolites in urine entry in data set [5] (patient 2, 2 h urine sample, C18 column, ethanol elution) is “Only the parent compound was detected”. Also, in data set [5] (plasma at 5 min p.i., ethanol protein precipitation), the metabolites in plasma entry is “No metabolites were detected”.
